Screening results: PubChem BioAssay, The Scripps Research Institute Molecular Screening Center
Only some compounds are listed: those with a hit (about 1.9% of all), similar ones and a draw of the others.
Rin1-Abl PPI inh – inhibitors of human Rin1-Abl protein interaction | inhibition, % at 7.35 µM | 360,000 tested, 0.4% active | TR-FRET Rin1/Abl binding, biochemical | P00519+Q13671; in the data active = inhibition above about 5%, passing the limit was not always enough
MBD2 inh – MBD2-methylated oligo binding inhibition | 370,000 tested, 0.31% active | TR-FRET, MBD2 binding to methylated oligonucleotide | inhibition, % at 4.4 µM | Q9UBB5; in the data active = inhibition above about 13%
TDP2 absorb – blocks human TDP2 phosphodiesterase activity; O95551; inhibition, % at 12.8 µM; recombinant TDP2, T5PNP hydrolysis, p-nitrophenol absorbance 415 nm; 370,000 tested, 0.34% active;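 active = inhibition above the mean of all tested compounds plus 3 SD, set per campaign, cut at about 25% in these data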
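Test system: Human TDP2 enzyme | Reagent: 5 mM T5PNP | Compound dosing: 12.8 µM single point, 1% DMSO | Incubation: Enzyme reaction with compound for 2 h at 37 °C | Technique: p-Nitrophenol epi absorbance | Read-out: % inhibition relative to enzyme-containing and enzyme-free wells | Benchmarks: High control without enzyme, low control DMSO plus TDP2 | Replicates: Singlicate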
LEDGF integ inh – blocks HIV-1 LEDGF/p75-dependent DNA integration; TR-FRET IN-LEDGF/p75 DNA integration, Eu/Cy5; inhibition, % at 3.7 µM; 370,000 tested, 0.64% active; AID 743269;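 active = inhibition above the screen-wide mean plus 3 SD, cut at about 13% in these data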;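 note: signal is the Cy5 over europium emission ratio at 671 and 618 nm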
UHRF1 MBD2 ctr – human UHRF1 methylated DNA binding inhibitors | Q96T88 | UHRF1 binding to methylated oligo, TR-FRET | inhibition, % at 4.4 µM | 370,000 tested, 0.75% active | AID 687016; in the data active = inhibition above about 21%;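 note: UHRF1 SRA domain binding a hemimethylated CpG hairpin DNA probe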
Target sequence (Q96T88 whole entry, looked up, the tested form may be a part): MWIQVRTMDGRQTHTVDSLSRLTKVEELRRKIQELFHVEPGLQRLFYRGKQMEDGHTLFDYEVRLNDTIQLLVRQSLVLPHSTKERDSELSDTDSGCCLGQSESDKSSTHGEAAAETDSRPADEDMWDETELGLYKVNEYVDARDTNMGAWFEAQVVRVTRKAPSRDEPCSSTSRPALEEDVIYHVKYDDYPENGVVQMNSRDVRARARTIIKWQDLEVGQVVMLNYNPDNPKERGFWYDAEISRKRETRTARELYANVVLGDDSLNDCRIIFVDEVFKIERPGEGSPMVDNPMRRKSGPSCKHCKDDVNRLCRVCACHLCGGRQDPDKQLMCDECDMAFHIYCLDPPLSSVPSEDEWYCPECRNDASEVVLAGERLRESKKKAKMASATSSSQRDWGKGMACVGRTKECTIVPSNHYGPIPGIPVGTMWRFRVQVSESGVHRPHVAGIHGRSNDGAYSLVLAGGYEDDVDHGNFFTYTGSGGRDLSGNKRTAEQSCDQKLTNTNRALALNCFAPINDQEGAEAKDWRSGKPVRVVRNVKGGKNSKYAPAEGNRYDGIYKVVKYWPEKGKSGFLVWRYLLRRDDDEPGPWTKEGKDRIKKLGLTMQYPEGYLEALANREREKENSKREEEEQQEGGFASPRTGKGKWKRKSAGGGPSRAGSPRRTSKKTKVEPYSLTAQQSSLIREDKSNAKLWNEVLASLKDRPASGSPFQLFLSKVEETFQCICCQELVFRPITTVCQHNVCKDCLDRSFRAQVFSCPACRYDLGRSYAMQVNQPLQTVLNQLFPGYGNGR
Numbers stand for hits; i = inactive; nt = no result given.

SMILES	Rin1-Abl PPI inh	MBD2 inh	TDP2 absorb	LEDGF integ inh	UHRF1 MBD2 ctr
Cc1c(C(=O)OCC(=O)NCCc2ccc(S(N)(=O)=O)cc2)oc2ccccc12	i	i	i	i	37
COc1ccc(S(=O)(=O)n2cccc2)cc1	i	i	i	i	23
COc1ccc(S(=O)(=O)NCc2ccccn2)cc1NC(=O)c1ccc(C)cc1	i	i	i	i	i
O=C(O)CCc1ccc(-c2ccccc2)n1Cc1ccco1	i	i	i	18.3	i
O=C(O)c1c2c(nc3ccccc13)/C(=C/c1ccc(O)cc1)CC2	i	i	i	i	37
O=C(NCC1CCCO1)C1CCN(C2CCN(C(=O)CC3CCCC3)CC2)CC1 (configuration not stated)	i	i	i	i	i
O=C1CSC(=S)N1/N=C/c1ccc(O)c(O)c1O	30	nt	nt	nt	nt
COc1ccc(Cl)c(Cn2c(NCc3ccco3)nc3c2c(=O)n(C)c(=O)n3C)c1	11.2	i	i	i	i
C[C@@H]1COc2cc(N3CCCCC3)ccc2S(=O)(=O)N1	nt	i	i	i	22
Cc1cccc(CSc2nnc(-c3ccco3)o2)c1	i	i	i	i	i
CC1=CC(C)(C)NC(=O)N1c1ccc(C)cc1	i	i	i	i	i
O=C(NCc1ccco1)O[C@@H]1CC[C@@]23CCCN2C(=O)CCC[C@H]3C1	nt	i	i	i	i
Cc1cccc(CSc2nnc([C@@H]3CCCN3)o2)c1	i	i	i	i	i
C[C@@H]1CN([C@@H](C)CO)C(=O)c2cc(C#CC3CCCCC3)cnc2O[C@@H]1CN(C)S(=O)(=O)c1ccc(F)cc1	i	i	i	i	21
O=C1C2=C(c3ccccc31)[N+](=O)C1CCCCC1N2[O-] (configuration not stated)	i	i	25.4	i	i
O=C(C1CCN(c2ncnc3c2sc2cccc(F)c23)CC1)N1CCN(Cc2ccccc2)CC1	nt	i	i	i	i
O=C(CNC(=O)c1ccc(-c2ccccc2)cc1)OCc1ccc(Br)cc1	i	i	i	i	26
COc1ccc(-c2c[nH]c(=O)[nH]c2=O)cc1OC	i	i	i	i	i
Cc1cc(C(=O)O)ccc1-c1ccc(/C=C2\SC(=O)N(CC(=O)Nc3ccc4c(c3)OCO4)C2=O)o1	i	i	i	i	23.7
COC(=O)C1=C(C)N(c2ccccc2)C(=S)NC1c1ccccc1C(F)(F)F (configuration not stated)	i	i	i	i	44.0
COc1ccc2c(CN3CCCCC3)cc(=O)oc2c1	i	i	i	i	21
COc1ccc(C)cc1NC(=O)NC1CCN(Cc2ccccc2)CC1	i	i	i	i	i
CCOC(=O)[C@@]12CCCC=C1N(CCc1ccc(Cl)cc1)C(=O)[C@H]2CC(=O)NCc1cccs1	nt	i	i	i	i
COc1cccc(C(=O)NN2CC(O)=C(c3nc4ccccc4s3)C2=N)c1	i	i	i	i	i
O=C1c2ccccc2C(=O)c2c(O)c(O)cc(O)c21	i	i	i	i	i
SMILES	Rin1-Abl PPI inh	MBD2 inh	TDP2 absorb	LEDGF integ inh	UHRF1 MBD2 ctr
N#CCC(=O)N/N=C/c1cc(-c2ccccc2)n(-c2ccc(Cl)cc2)c1-c1ccccc1	nt	i	i	i	38
O=C(Cn1cc(COc2ccc(Cl)c(Cl)c2)nn1)NS(=O)(=O)c1ccccc1C(F)(F)F	i	i	i	i	i
Cc1ccc(-c2cc(-c3nnc(SCC(=O)Nc4ccc(OCc5ccccc5)cc4)n3N)[nH]n2)cc1	nt	i	i	i	i
Cc1ccc2nc(-c3ccccc3)c(CN3CCN(c4ccccc4F)CC3)n2c1	i	i	i	i	23
CCN(C(=O)c1nn(-c2ccc(OC)cc2)c(=O)c2c1c1ccccc1n2C)c1ccc(OC)cc1	i	i	i	i	22
O=C(O)c1ccc(N/N=C/C=C/c2ccccc2)cc1	i	i	i	i	21
C#CCN(C[C@@H]1[C@@H](OC(=O)NCc2ccccc2)[C@@H](OC(=O)NCc2ccccc2)CN(C(=O)OC(C)C)N1C(=O)OC(C)C)S(=O)(=O)c1ccc(C)cc1	i	i	i	i	23
CCOc1cc(/C=C2\C(=O)N(c3ccc(C(N)=O)cc3)N=C2C)ccc1OC(=O)c1cccs1	i	nt	nt	nt	nt
O=C(O)COc1ccc(/C=N/NC(=O)c2ccc(-c3csc(Nc4ccc(Cl)cc4)n3)cc2)cc1	i	i	i	i	21
O=C(NNC(=O)c1cc(-c2cccnc2)nc2ccccc12)Nc1ccc(Cl)cc1	i	i	i	i	i
